Pf Dd2 inh: blocks growth of Plasmodium falciparum Dd2 parasites; P. falciparum Dd2 growth, SYBR Green, 72 h; stronger effect = lower value; activity change, % at 10 µM; 2.3% of 94,000 active; AID 1159554; in the data active = activity change below about -80%; inconclusive = no clear call, values can overlap the other calls
GASC1 inh: inhibitors of human demethylase GASC-1 KDM4C; Q9H3R0; GST-KDM4C 2-372, H3K9me3 peptide, LANCE TR-FRET; inhibition, % at 12.5 µM; 0.15% of 96,000 active; AID 720574;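 active = mean replicate inhibition above about 25%, with at least 55% of replicates also reaching it, limit read from the data, passing the limit was not always enough; inconclusive = only one of those two conditions met; inactive = neither condition met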
Target sequence (Q9H3R0 2-372 limits assumed): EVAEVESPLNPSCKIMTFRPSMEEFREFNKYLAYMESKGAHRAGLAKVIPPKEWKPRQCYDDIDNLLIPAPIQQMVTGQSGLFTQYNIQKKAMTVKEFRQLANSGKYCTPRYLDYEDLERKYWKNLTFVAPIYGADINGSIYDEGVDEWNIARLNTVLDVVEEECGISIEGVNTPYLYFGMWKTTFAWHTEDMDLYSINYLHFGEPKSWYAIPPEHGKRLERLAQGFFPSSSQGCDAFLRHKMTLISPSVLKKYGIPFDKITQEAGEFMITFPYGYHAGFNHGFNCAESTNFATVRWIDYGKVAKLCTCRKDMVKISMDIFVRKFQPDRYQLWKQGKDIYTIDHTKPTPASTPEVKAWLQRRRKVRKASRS
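material = GST-tagged GASC-1 (JMJD2C) catalytic fragment, aa 2-372 | amount = enzyme final amount 10 nM | medium = HEPES buffer, pH 7.5, plus ascorbate | also added = H3K9me3 peptide substrate, Fe(II), 2-oxoglutarate | dosing = single dose | times = 30 min demethylation and 1 h detection at room temperature | detection = LANCE TR-FRET | read-out basis = Fall in 671/618 emission ratio as inhibition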
IDH1 mut inh: IDH1 R132H (human) inhibition; O75874; IDH1 R132H reductase, diaphorase/resazurin fluorescence, 60 min; inhibition, % at 10 µM; 0.18% of 70,000 active; AID 624101; in the data active = inhibition above about 34%; inconclusive = no clear call, values can overlap the other calls; inactive = below about 11%;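 also: 0% = DMSO and 100% = no enzyme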
T cruzi growth-1: blocks T. cruzi growth in NIH3T3 culture; T. cruzi beta-gal in NIH3T3, GalScreen luminescence, 90 h; inhibition, % at 8.34 µM; 5.9% of 77,000 active; AID 624255;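 active = mean inhibition above about 93%, with at least 55% of replicates each passing it, limit read from the data, passing the limit was not always enough; inconclusive = only one of those two conditions holds; inactive = neither condition holds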
T cruzi growth-2: Trypanosoma cruzi proliferation inhibition; shares compounds with T cruzi growth-1; T. cruzi beta-gal in NIH3T3, GalScreen luminescence, 90 h; inhibition, % at 8.35 µM; 72% of 5,600 active;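 active = mean replicate inhibition above about 95% and at least 55% of replicates individually reaching it, limit read from the data; inconclusive = only one of the two criteria is met; inactive = neither criterion is met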
T cruzi growth-3: Trypanosoma cruzi proliferation inhibition; inhibition, % at 2.09 µM; T. cruzi beta-gal in NIH3T3, GalScreen luminescence, 90 h; shares compounds with T cruzi growth-1; AID 651740; 21% of 5,600 active;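 active = mean inhibition above about 95%, with at least 55% of replicates also reaching it, limit read from the data; inconclusive = meets just one of the two conditions; inactive = meets neither condition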;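 also: plate controls were neutral control median for no effect and positive control median for full effect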
3T3 cytotox: kills mouse NIH/3T3 fibroblasts. shares compounds with T cruzi growth-1. NIH/3T3 viability, CellTiter-Glo ATP luminescence, 90 h. cytotoxicity (signal decrease), % at 8.35 µM. 14% of 5,600 active;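 active = mean signal decrease across replicates above about 35% based on untreated-well scatter, with enough replicates individually passing, limit read from the data; inconclusive = no rule stated though some were filed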;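 also: 0% = median of neutral control wells and 100% = median of positive control wells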
3T3 cytotox 2: kills mouse NIH/3T3 fibroblasts. NIH/3T3 viability, CellTiter-Glo ATP luminescence, 90 h. 56% of 5,600 active. shares compounds with T cruzi growth-1. AID 651744. inhibition, % at 24.9 µM;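 active = mean loss of cell viability signal at or above a set limit, and enough replicates individually reaching it; inconclusive = meets only the mean limit or only the replicate share; inactive = meets neither condition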;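 also: 0% = median of neutral control wells and 100% = median of positive control wells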
An asterisk follows results filed as active; ? = inconclusive; · = no result given. The list is not random: actives were taken first. Their share in the collection is about 5.8%.

SMILES	Pf Dd2 inh	GASC1 inh	IDH1 mut inh	T cruzi growth-1	T cruzi growth-2	T cruzi growth-3	3T3 cytotox	3T3 cytotox 2
C[C@@H]1CN([C@@H](C)CO)S(=O)(=O)c2ccc(/C=C/c3ccccc3)cc2O[C@@H]1CN(C)Cc1cncnc1	-3	-3	-4	108*	?	89	58*	70*
COc1ccc(-c2nc3ccccc3s2)cc1NC(=O)COc1ccc(Br)cc1	·	·	1	·	·	·	·	·
N#C[C@@H]1[C@@H](c2ccc(/C=C/c3ccccc3)cc2)[C@@H](CO)N1C(=O)C1CCCCC1	-24	0	·	102*	?	58	5	26
COc1cccc(S(=O)(=O)N2C[C@H](O)COC[C@H]3O[C@@H](CC(=O)N4CCOCC4)CC[C@@H]32)c1	0	0	·	?	13	14	11	1
Cc1ccccc1S(=O)(=O)N1CC[C@@H]2[C@H](CO)Nc3ccc(-c4cccc(C#N)c4)cc3[C@@H]21	-5	-1	·	17	·	·	·	·
Cc1ccc(S(=O)(=O)N(C)C[C@@H]2OCCCC[C@@H](C)Oc3ccc(NS(=O)(=O)c4ccc(Cl)cc4)cc3C(=O)N([C@H](C)CO)C[C@@H]2C)cc1	-14	-2	3	74	·	·	·	·
C[C@H](CO)N1C[C@H](C)[C@H](CN(C)Cc2ccccc2)Oc2ccc(NC(=O)CCCCCC(=O)Nc3ccccc3N)cc2CC1=O	-50	-1	0	45	·	·	·	·
CCCC#Cc1ccc2c(c1)O[C@H](CN(C)C(=O)c1ccccc1)[C@H](C)CN([C@@H](C)CO)S2(=O)=O	-53	-1	-2	96*	102*	77	-3	26*
COc1cccc(S(=O)(=O)N(C)C[C@@H]2Oc3ncc(C#CCN(C)C)cc3C(=O)N([C@@H](C)CO)C[C@H]2C)c1	-8	10	-1	103*	96*	93	2	3
CCc1nc(SCC(=O)N2CCCc3ccccc32)n[nH]1	·	·	0	·	·	·	·	·
C[C@@H]1CN([C@H](C)CO)C(=O)c2cccc(NC(=O)Nc3ccc4c(c3)OCO4)c2O[C@@H]1CN(C)Cc1ccc(Cl)c(Cl)c1	-22	0	·	112	·	·	·	·
Cc1c(Cl)cccc1N(CC(=O)Nc1ccc(I)cc1)S(C)(=O)=O	·	·	0	·	·	·	·	·
C[C@@H]1CN([C@@H](C)CO)C(=O)c2cc(/C=C/c3ccccc3)cnc2O[C@H]1CN(C)Cc1ccncc1	-27	-1	1	120*	114*	92	22	19
CN1c2ccc(C#Cc3cccnc3)cc2[C@@H]2[C@@H](CCN2C(=O)c2cccc(F)c2)[C@@H]1CO	-36	20	·	109*	107*	45	31	31*
CNC[C@H]1Oc2cc(C#Cc3ccccc3OC)ccc2S(=O)(=O)N([C@H](C)CO)C[C@@H]1C	·	-5	0	101*	107*	86	20	104*
CN1c2ccc(-c3ccccc3F)cc2[C@@H]2[C@@H](CCN2S(=O)(=O)c2ccc(F)cc2)[C@@H]1CO	2	-1	·	?	96*	?	45*	46*
CCC(=O)N1CCCCN2[C@H](CO)[C@H](c3ccc(/C=C/c4ccccc4)cc3)[C@@H]2C1	20	-4	·	113*	108*	82	48*	45*
C[C@H]1CCCCO[C@H](CN(C)C(=O)Nc2cccc3ccccc23)[C@@H](C)CN([C@@H](C)CO)C(=O)c2cc(NS(=O)(=O)c3cccs3)ccc2O1	-75	0	·	102*	93	66	-10	-3
Cc1sc2ncnc(SCC(=O)c3cc(Cl)sc3Cl)c2c1C	·	·	0	·	·	·	·	·
Cc1nn(Cc2ccc(F)cc2)c(C)c1NC(=O)c1cc(-c2cccnc2)nc2c(Cl)cccc12	·	·	0	·	·	·	·	·
NC(=O)C1CCN(C(=O)CSc2nc(-c3ccccc3)cc(=O)[nH]2)CC1	·	·	0	·	·	·	·	·
Cc1ccc(-c2cnc3c(c2)C(=O)N([C@@H](C)CO)C[C@H](C)[C@@H](CN(C)CC2CCCC2)O3)cc1	-69	-2	-1	103*	108*	43	?	105*
O=C(NC1CCCC1)N1CCCCN2[C@H](CO)[C@H](c3ccc(-c4ccccc4)cc3)[C@@H]2C1	16	2	·	113*	113*	79	-17	63*
C/C=C/c1ccc2c(c1)O[C@@H](CN(C)S(=O)(=O)c1ccccc1OC)[C@H](C)CN([C@@H](C)CO)S2(=O)=O	-70	0	0	116*	107*	74	44*	56*
C[C@H]1CN([C@@H](C)CO)S(=O)(=O)c2ccc(/C=C/c3ccccc3)cc2O[C@@H]1CN(C)C	-31	-3	-3	95	·	·	·	·
SMILES	Pf Dd2 inh	GASC1 inh	IDH1 mut inh	T cruzi growth-1	T cruzi growth-2	T cruzi growth-3	3T3 cytotox	3T3 cytotox 2
COc1ccccc1S(=O)(=O)N(C)C[C@H]1Oc2cc(/C=C/c3ccccc3)ccc2S(=O)(=O)N([C@H](C)CO)C[C@H]1C	-50	-1	-2	122*	102*	104*	43*	51*
C[C@H](CO)N1C[C@H](C)[C@@H](CN(C)C(=O)CN2CCOCC2)Oc2ncc(-c3cncnc3)cc2C1=O	-16	1	-1	?	-8	14	-2	-4
Cc1cc(Br)ccc1OCC(=O)Nc1ccccc1[N+](=O)[O-]	·	·	0	·	·	·	·	·
C[C@H]1CN([C@@H](C)CO)C(=O)c2cccc(NC(=O)Nc3ccccc3)c2O[C@@H]1CN(C)Cc1ccc(Oc2ccccc2)cc1	-40	·	1	81	·	·	·	·
Cc1cc(=O)[nH]c(SCCOc2ccccc2C#N)n1	·	·	0	·	·	·	·	·
C[C@H]1CN([C@@H](C)CO)C(=O)c2cc(C#Cc3ccccc3F)cnc2O[C@@H]1CN(C)C(=O)C1CCC1	-53	0	0	97*	104*	44	30	45*
